Test results: ChEMBL document CHEMBL1126298, “New triazine derivatives as potent modulators of multidrug resistance” (1992)

Legend:
DC3F/AD [1] = test: Percent of cell viability remaining after incubating with a 10 uM concentration; assay type: functional, Cricetulus griseus
Summary of the method: (§1)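 Cells were grown with modulator alone for 4 days under the same conditions as the chemosensitivity assay, and read by MTT. Viability = (absorbance with modulator/absorbance of control cells) × 100. "tox" marks viability below 25%.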

DC3F/AD [2] = test: Increase in adriamycin uptake in modulator-treated cells relative to untreated cells at a concentration of 5 uM; assay type: functional, Cricetulus griseus
Summary of the method: (§2)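 DC-3F/AD or KB-A1 cells (5 × 10⁶/mL) were incubated at 37 °C for 5 h with 50 μM adriamycin plus modulator (2.5–10 μM range). ADR fluorescence of 10 000 cells was read by flow cytometry at 4 °C with 488 nm argon-laser excitation. The value is the increase in mean fluorescence of treated cells over untreated cells.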

KB [3] = test: Percent of cell viability remaining after incubating the cells with the modulator alone; assay type: functional, Homo sapiens; design: concentration or dose not given beside the values; summary of the method: as §1
KB [4] = test: Increase in adriamycin uptake in modulator-treated cells relative to untreated KB-A1 cells at a concentration of 5 uM; assay type: functional, Homo sapiens; summary of the method: as §2
KB [5] = test: In vitro activity in KB-A1 cell line activity expressed as fold reversion (Ratio of IC50(adriamycin alone) / IC50(adriamycin + modulator) at a concentration of 5 uM; assay type: functional, Homo sapiens
Summary of the method: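 Human epidermoid KB-A1 cells (Pgp-overexpressing) were grown in RPMI 1640 with 10% FCS and 10 mM HEPES (pH 7.4). They were exposed for 4 days to adriamycin (nine graded concentrations, in triplicate) with or without 5 μM modulator. IC50 was read by the MTT assay. Fold reversion = IC50(ADR alone)/IC50(ADR + modulator).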

DC3F/AD [6] = test: Percent of cell viability remaining after incubating the cells with the modulator alone a concentration of 5 uM; assay type: functional, Cricetulus griseus; summary of the method: as §1
DC3F/AD [7] = test: In vitro activity in DC-3F/AD cell line(Ratio of IC50(actinomycin D alone) / IC50(actinomycin D + modulator) at a concentration of 5 uM
DC3F/AD [8] = test: Increase in adriamycin uptake in modulator-treated cells relative to untreated cells at a concentration of 10 uM; assay type: functional, Cricetulus griseus; summary of the method: as §2
DC3F/AD [9] = test: In vitro activity in DC-3F/AD cell line Ratio of IC50(actinomycin D alone) / IC50(actinomycin D + modulator) at a concentration of 10 uM

| Structure (SMILES) | Viability (DC3F/AD [1]) | Increase (DC3F/AD [2]) | Viability (KB [3]) | Increase (KB [4]) | Fold reversion (KB [5]) | Viability (DC3F/AD [6]) | Fold reversion (DC3F/AD [7]) | Increase (DC3F/AD [8]) | Fold reversion (DC3F/AD [9]) |
| --- | --- | --- | --- | --- | --- | --- | --- | --- | --- |
| C=CCNc1nc(NCC=C)nc(N2CCC(NC3c4ccccc4CCc4ccccc43)CC2)n1 | 91% | 34.3 | 74% | 34.2 | 91 | 99% | 755 | 39.7 | 1626 |
| C=CCNc1nc(OC)nc(N2CCC(NCC3c4ccccc4CCc4ccccc43)CC2)n1 | 79% | 23.9 | 91% | 40.7 | 138 | 86% | 1092 | 28.5 | 1078 |
| C=CCNc1nc(NCC=C)nc(N2CCC(CNC3c4ccccc4CCc4ccccc43)CC2)n1 | 72% | 14 | 105% | 29.8 | 126 | 96% | 173 | 20.5 | 544 |
| C=CCNc1nc(NCC=C)nc(N2CCC(NCC(c3ccc(F)cc3)C3CCCCC3)CC2)n1 (stereo not drawn) |  | 30.1 | 71% | 48.1 | 142 | 85% | 1009 | 34.6 | <25 |
| C=CCNc1nc(NCC=C)nc(N2CCC(NCC3c4ccccc4Oc4ccccc43)CC2)n1 | 85% | 19.4 | 106% | 43.9 | 140 | 91% | 844 | 25.7 | 2584 |
| C=CCNc1nc(NCC=C)nc(N2CCC(NCC3c4ccccc4CSc4ccccc43)CC2)n1 (stereo not drawn) | 72% | 33.5 | 108% | 57.3 | 393 | 83% | 867 | 32.6 | 6046 |
| CN(C)c1nc(N(C)C)nc(N2CCC(NCC3c4ccccc4CCc4ccccc43)CC2)n1 | 66% | 29.4 | 28% | 16.4 | 7 | 71% | 187 | 30.6 | 544 |
| C=CCNc1nc(NCC=C)nc(N2CCC(NCC3c4ccccc4-c4ccccc43)CC2)n1 | 75% | 19.6 | 42% | 20.6 | 57 | 78% | 170 | 23.2 | 589 |
| C=CCNc1nc(NCC=C)nc(N2CCC(NC3CC4c5ccccc5C3c3ccccc34)CC2)n1 (stereo not drawn) | 102% | 32.9 | 133% | 43.8 | 118 | 98% | 1638 | 35.9 | 4264 |
| C=CCNc1nc(NCC=C)nc(N2CCC(NCC3c4ccccc4NC(=O)c4ccccc43)CC2)n1 (stereo not drawn) | 100% | 2.2 | 113% | 48.4 | 315 | 106% | 2 | 41.5 | 583 |
| C=CCNc1nc(NCC=C)nc(NCC2CCN(C3c4ccccc4CCc4ccccc43)CC2)n1 | 49% | 10.1 | 97% | 1.9 | 10 | 71% | 10 | 17.4 | 46 |
